Measurements reported in ChEMBL document CHEMBL1127500, “Structure-activity studies of benzimidazole-based DNA-cleaving agents. Comparison of benzimidazole, pyrrolobenzimidazole, and tetrahydropyridobenzimidazole analogues” (1994).

Columns and labels:
Type in all cases: functional
[1] = test system: HOP-62; test: Antitumor activity against HOP-62 cell line; conditions: Homo sapiens
Outline: (§1)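 Drugs were screened against a panel of up to 60 human cancer cell lines. The end-point was LC50, the drug concentration lethal to 50% of the cancer cells. Values were expressed as log LC50 and plotted as mean graphs centred on the log of the panel-mean LC50. Bars to the right mark lines with lower log LC50 than the mean.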

[2] = test system: DLD-1; test: Antitumor activity against DLD-1 cell line; conditions: Homo sapiens; outline: as §1
[3] = test system: Malme-3M; test: Antitumor activity against MALME-3M cell line; conditions: Homo sapiens; outline: as §1
[4] = test system: HOP-18; test: Antitumor activity against HOP-18 cell line; conditions: Homo sapiens, read-out: Log LC50 (the source's name) (converted); outline: as §1
[5] = test system: SK-MEL-2; test: Antitumor activity against SK-MEL-2 cell line; conditions: Homo sapiens, read-out: Log LC50 (the source's name) (converted); outline: as §1
[6] = test system: SF-539; test: Antitumor activity against SF-539 cell line; conditions: Homo sapiens; outline: as §1
[7] = test system: EKVX; test: Antitumor activity against EKVX cell line; conditions: Homo sapiens; outline: as §1
[8] = test system: LXFL 529; test: Antitumor activity against […] cell line; conditions: Homo sapiens; outline: as §1
[9] = test system: NCI-H322M; test: Antitumor activity against NCI-H322M cell line; conditions: Homo sapiens, read-out: Log LC50 (the source's name) (converted); outline: as §1
[10] = test system: DMS-114; test: Antitumor activity against DMS 114 cell line; conditions: Homo sapiens; outline: as §1
[11] = test system: IGROV-1; test: Antitumor activity against IGROVI cell line; conditions: Homo sapiens; outline: as §1
[12] = test system: HOP-92; test: Antitumor activity against HOP-92 cell line; conditions: Homo sapiens, read-out: Log LC50 (the source's name) (converted); outline: as §1
[13] = test system: M14; test: Antitumor activity against M 14 cell line; conditions: Homo sapiens; outline: as §1
[14] = test system: SF-268; test: Antitumor activity against SF-268 cell line; conditions: Homo sapiens; outline: as §1
[15] = test system: UO-31; test: Antitumor activity against Renal cancer UO-31 cell line; conditions: Homo sapiens; outline: as §1
[16] = test system: MOLT-4; test: Antitumor activity against MOLT-4 leukemia cell line; conditions: Homo sapiens; outline: as §1
[17] = test system: M19-MEL; test: Antitumor activity against M 19-MEL cell line; conditions: Homo sapiens; outline: as §1
[18] = test system: SNB-; test: Antitumor activity against SNB-71 cell line; conditions: Homo sapiens, read-out: Log LC50 (the source's name) (converted)
Outline: (§2)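 Screened against a panel of up to 60 human cancer cell lines. Read-out is LC50, the drug concentration lethal to 50% of the cells, expressed as log LC50. The mean log LC50 across the screened lines is the centre line of the mean graph. Each line's deviation from that mean is shown as a bar.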

[19] = test system: TK-10; test: Antitumor activity against Renal cancer TK-10 cell line; conditions: Homo sapiens; outline: as §1
[20] = test system: U-251; test: Antitumor activity against U251 cell line; conditions: Homo sapiens; outline: as §2
[21] = test system: HT-29; test: Antitumor activity against HT 29 cell line; conditions: Homo sapiens, read-out: Log LC50 (the source's name) (converted); outline: as §1
[22] = test system: CCRF-CEM; test: Antitumor activity against CCRF-CEM leukemia cell line; conditions: Homo sapiens, read-out: Log LC50 (the source's name) (converted); outline: as §1
[23] = test system: UACC-257; test: Antitumor activity against UACC-257 cell line; conditions: Homo sapiens; outline: as §2
[24] = test system: CAKI-1; test: Antitumor activity against Renal cancer CAKI-1 cell line; conditions: Homo sapiens, read-out: Log LC50 (the source's name) (converted); outline: as §1
[25] = test system: ACHN; test: Antitumor activity against Renal cancer ACHN cell line; conditions: Homo sapiens, read-out: Log LC50 (the source's name) (converted); outline: as §1
[26] = test system: HCC 2998; test: Antitumor activity against HCC2998 cell line; conditions: Homo sapiens, read-out: Log LC50 (the source's name) (converted); outline: as §1
[27] = test system: NCI-H522; test: Antitumor activity against NCI-H522 cell line; conditions: Homo sapiens; outline: as §1
[28] = test system: OVCAR-3; test: Antitumor activity against OVCAR-3 cell line; conditions: Homo sapiens; outline: as §1
[29] = test system: RPMI-8226; test: Antitumor activity against RPMI-8226 leukemia cell line; conditions: Homo sapiens, read-out: Log LC50 (the source's name) (converted); outline: as §1
[30] = test system: SK-MEL-28; test: Antitumor activity against SK-MEL-28 cell line; conditions: Homo sapiens; outline: as §2
[31] = test system: OVCAR-8; test: Antitumor activity against OVCAR-8 cell line; conditions: Homo sapiens, read-out: Log LC50 (the source's name) (converted); outline: as §1
[32] = test system: SW-620; test: Antitumor activity against SW-620 cell line; conditions: Homo sapiens; outline: as §2
[33] = test system: SK-OV-3; test: Antitumor activity against SK-OV-3 cell line; conditions: Homo sapiens, read-out: Log LC50 (the source's name) (converted); outline: as §2
[34] = test system: LOX IMVI; test: Antitumor activity against LOX IMVI cell line; conditions: Homo sapiens; outline: as §1
[35] = test system: RXF 393; test: Antitumor activity against Renal cancer RXF-393 cell line; conditions: Homo sapiens; outline: as §1
[36] = test system: A549; test: Antitumor activity against A549/ATCC cell line; conditions: Homo sapiens; outline: as §1
[37] = test system: OVCAR-4; test: Antitumor activity against OVCAR-4 cell line; conditions: Homo sapiens; outline: as §1
[38] = Mean log10 LC50 was determined; outline: as §2
[39] = test system: HCT-15; test: Antitumor activity against HCT-15 cell line; conditions: Homo sapiens, read-out: Log LC50 (the source's name) (converted); outline: as §1
[40] = test system: SNB-75; test: Antitumor activity against SNB-75 cell line; conditions: Homo sapiens; outline: as §2
[41] = test system: SN12C; test: Antitumor activity against Renal cancer SN 12C cell line; conditions: Homo sapiens; outline: as §1
[42] = test system: KM-20L2; test: Antitumor activity against KM 20L2 cell line; conditions: Homo sapiens; outline: as §1
[43] = test system: KM12; test: Antitumor activity against KM 12 cell line; conditions: Homo sapiens, read-out: Log LC50 (the source's name) (converted); outline: as §1
[44] = test system: OVCAR-5; test: Antitumor activity against OVCAR-5 cell line; conditions: Homo sapiens; outline: as §1
[45] = test system: 786-0; test: Antitumor activity against Renal cancer 786-O cell line; conditions: Homo sapiens; outline: as §1
[46] = test system: SF-295; test: Antitumor activity against SF-295 cell line; conditions: Homo sapiens, read-out: Log LC50 (the source's name) (converted); outline: as §1
[47] = test system: SK-MEL-5; test: Antitumor activity against SK-MEL-5 cell line; conditions: Homo sapiens; outline: as §2
[48] = test system: NCI-H226; test: Antitumor activity against NCI-H226 cell line; conditions: Homo sapiens; outline: as §1
[49] = test system: K562; test: Antitumor activity against K-562 leukemia cell line; conditions: Homo sapiens, read-out: Log LC50 (the source's name) (converted); outline: as §1
[50] = test system: SNB-19; test: Antitumor activity against SNB-19 cell line; conditions: Homo sapiens; outline: as §2
[51] = test system: XF498; test: Antitumor activity against XF 498 cell line; conditions: Homo sapiens, read-out: Log LC50 (the source's name) (converted); outline: as §2

CC(=O)OC1CCn2c1nc1c2C(=O)C(N2CC2)=C(C)C1=O (stereo unspecified)
LC50 [1]: 0.219 µM | LC50 [2]: 53.7 µM | LC50 [3]: 0.589 µM | CC50 [4]: 3.16 µM | CC50 [5]: 0.479 µM | LC50 (concentration lethal to 50% of cells) [6]: 0.631 µM | LC50 [7]: 0.832 µM | LC50 [8]: 0.525 µM | CC50 [9]: 2.69 µM | LC50 [10]: > 100 µM | LC50 [11]: 8.13 µM | CC50 [12]: 11.2 µM | LC50 [13]: 0.324 µM | LC50 [14]: 5.62 µM | LC50 (concentration lethal to 50% of cancer cells) [15]: 0.145 µM | LC50 [16]: > 100 µM | LC50 [17]: > 100 µM | CC50 [18]: 6.46 µM | LC50 [19]: 2.88 µM | LC50 [20]: 3.09 µM | CC50 [21]: 5.37 µM | CC50 [22]: > 100 µM | LC50 [23]: 2.04 µM | CC50 [24]: 6.46 µM | CC50 [25]: 2.34 µM | CC50 [26]: 0.372 µM | LC50 [27]: 0.1 µM | LC50 [28]: 3.39 µM | CC50 [29]: > 100 µM | LC50 [30]: 0.603 µM | CC50 [31]: 1 µM | LC50 [32]: 4.27 µM | CC50 [33]: 2.95 µM | LC50 [34]: 0.0661 µM | LC50 [35]: 0.0513 µM | LC50 [36]: 7.76 µM | LC50 [37]: 0.38 µM | Mean log LC50 [38]: -5.68 | CC50 [39]: 3.09 µM | LC50 [40]: 0.603 µM | LC50 [41]: 0.617 µM | LC50 (concentration lethal to 50% of cells) [42]: 4.37 µM | CC50 [43]: 1.07 µM | LC50 [44]: 3.39 µM | LC50 [45]: 0.347 µM | CC50 [46]: 2 µM | LC50 [47]: 0.224 µM | LC50 [48]: 0.955 µM | CC50 [49]: > 100 µM | LC50 [50]: 2.57 µM | CC50 [51]: 0.126 µM
